High-throughput results from PubChem.
Shown are actives, neighbours in structure and some others; about 4.3% of the full set was active somewhere.
ALR H2O2 inh – inhibitors of human sulfhydryl oxidase ALR | 290,000 compounds, 3.8% hits | inhibition, % (concentration not given with the values) | P55789 | AID 485317 | purified ALR, DTT oxidation, H2O2 HRP-luminol luminescence;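 active = mean replicate inhibition above about 79%, with every replicate also reaching it, limit read from the data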
Target sequence (P55789 whole entry, looked up): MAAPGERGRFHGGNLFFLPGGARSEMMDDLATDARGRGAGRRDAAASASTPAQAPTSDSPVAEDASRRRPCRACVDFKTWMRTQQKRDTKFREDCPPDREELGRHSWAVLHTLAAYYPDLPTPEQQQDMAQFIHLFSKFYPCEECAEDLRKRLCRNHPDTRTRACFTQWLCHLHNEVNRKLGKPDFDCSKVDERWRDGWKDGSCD
Rin1 Abl inh – human Rin1-Abl interaction inhibition; P00519+Q13671; TR-FRET Rin1/Abl binding, biochemical; inhibition, % at 7.35 µM; 360,000 compounds, 0.4% hits; AID 588664; in the data active = inhibition above about 5%, passing the limit was not always enough
PREPL inhibitor – human PREPL enzyme inhibition; 320,000 compounds, 0.68% hits; inhibition, % at 5.96 µM; Q4J6C6; recombinant PREPL, fluorescence polarization activity-based probe; in the data active = inhibition above about 43%;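 note: 0% = enzyme with DMSO and 100% = wells lacking enzyme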
RBBP9 inh – inhibitors of human serine hydrolase RBBP9. recombinant RBBP9, FP-Rh probe fluorescence polarization. O75884. inhibition, % at 7.94 µM. 220,000 compounds, 0.2% hits. AID 1515;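 active = inhibition above the campaign mean of all tested compounds plus 3 SD, cut at about 14% in these data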;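 note: plate controls were DMSO wells with RBBP9 for no effect and wells lacking RBBP9 protein for full effect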
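System: RBBP9 protein / Buffer or medium: Tris/NaCl buffer pH 8.0 with 0.1% Pluronic / Probe or stimulus: Serine-hydrolase probe FP-Rh, 375 nM pre-mixing / Dosing: 7.94 µM single dose, 0.794% DMSO / Times: enzyme-compound preincubation 30 min, then probe labeling 45 min, 25 °C / Technique: fluorescence polarization (mP), excitation 525 nm, emission 598 nm / Replication: singlicate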
SUMO HTRF inh – SUMOylation inhibition; 290,000 compounds, 0.36% hits; P63279; AID 2006; inhibition, % at 35 µM; HTRF SUMOylation assay, SAE1/SAE2 + UBC9, in vitro; in the data active = inhibition above about 50%, passing the limit was not always enough
Target sequence (P63279 whole entry, looked up): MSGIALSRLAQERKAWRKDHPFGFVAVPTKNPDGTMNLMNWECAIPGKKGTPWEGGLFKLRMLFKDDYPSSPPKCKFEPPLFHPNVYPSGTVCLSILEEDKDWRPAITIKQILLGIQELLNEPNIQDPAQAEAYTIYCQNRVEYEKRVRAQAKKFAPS
UBC13 polyUb – blocks human UBC13 polyubiquitin chain formation; TR-FRET; inhibition, % at 20 µM; AID 485273; 330,000 compounds, 0.47% hits; in the data active = inhibition above about 45%, passing the limit was not always enough
Target sequence (P61088 whole entry, looked up): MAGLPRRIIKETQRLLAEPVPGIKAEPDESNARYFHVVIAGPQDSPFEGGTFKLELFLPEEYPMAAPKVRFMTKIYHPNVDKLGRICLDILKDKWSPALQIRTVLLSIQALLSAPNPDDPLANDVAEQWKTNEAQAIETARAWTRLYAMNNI
* hit, by the source's call; . = not tested or not shown.

SMILES	ALR H2O2 inh	Rin1 Abl inh	PREPL inhibitor	RBBP9 inh	SUMO HTRF inh	UBC13 polyUb
CN(C)S(=O)(=O)Nc1cc(Cl)cc(Cl)c1	-1.8	3.0	0.7	-8.3	10.6	-8.3
Cc1c(C(=O)NNC(=O)c2ccccc2O)oc2ccc(Br)cc12	3.6	0.4	36.5	.	.	.
CCN(CC)C(=O)Cn1cc(C(=O)C(=O)N2CC=C(c3ccccc3)CC2)c2ccccc21	-17.1	2.1	-12.8	1.8	1.9	11.7
COc1ccc(-c2csc(N)n2)cc1F	95.7*	3.8	-5.2	-8.7	3.7	-2.6
COc1ccc(-c2nc(CS(=O)CC(=O)NC3CCCc4ccccc43)c(C)o2)cc1OC (stereo unspecified)	98.9*	-0.7	-9.4	-4.2	7.9	-3.6
CCc1ccc2oc(-c3ccc(NC(C)=O)cc3)nc2c1	96.4*	-0.4	-17.3	.	-0.8	13.9
Cc1csc(NC(=O)CSC2=NCCS2)n1	99.2*	2.3	20.6	.	14.0	-1.4
CCOC(=O)C(CC)(CCC(=O)O)c1csc(Nc2ccc(C)cc2)n1 (stereo unspecified)	98.6*	0.8	9.1	-6.0	7.1	1.3
O=C(OCc1ccccc1)Oc1cncc(C(=O)O)c1	97.9*	3.4	1.3	-5.8	-5.1	5.8
CC(Sc1nc(O)c(-c2ccccc2)c(=O)[nH]1)C(=O)Nc1ccc(Cl)cc1 (stereo unspecified)	.	4.2	-1.6	-8.8	6.9	2.3
O=C(CCN1CCc2ccccc21)c1ccc2c(c1)OCCO2	-27.2	-1.8	14.3	-13.4	14.5	3.3
Cc1cc(C)c2nc(N(CCCN(C)C)C(=O)c3ccc4c(c3)CCCC4)sc2c1	-39.9	.	-50.6	.	.	25.7
COc1cc(/C=C/C(=O)c2ccc(F)cc2)cc(OC)c1OC	96.6*	-7.1	0.1	12.7	9.2	0.3
CCOc1cc(/C=C/c2ccc3cccc([N+](=O)[O-])c3n2)ccc1OCC(=O)N(C)C	-16.7	-1.8	13.8	-9.3	-10.7	-12.0
COc1cccc(-c2nc(CS(=O)CC(=O)NCCCOC(C)C)c(C)o2)c1 (stereo unspecified)	98.8*	-0.5	-3.8	4.5	-6.4	-6.0
COc1ccc(Br)cc1CNC(=O)CN1C(=O)C(c2ccccc2)Oc2cccnc21 (stereo unspecified)	0.0	1.2	0.6	.	31.5	-8.6
Cc1nc2c(C(=O)N3CCOCC3)cnn2c(C)c1Cc1ccc(Cl)cc1	98.5*	-0.3	16.1	-2.3	11.7	10.5
Cc1ccc(NC(=O)c2ccc3c(SCC(=O)O)c4c(nc3c2)CCCC4)c(Br)c1	90.2*	-4.7	5.9	.	45.9	-15.6
Cc1[nH]c2ccccc2c1C(c1ccncc1)N1CCN(c2ccccc2F)CC1 (stereo unspecified)	-5.6	1.7	1.0	-5.6	-23.7	0.4
O=S(=O)(Nc1cccc2c1CCCC2)c1ccc(Cl)cc1	84.2*	-1.2	-10.2	-5.8	-17.4	12.1
COc1cccc(-c2nc(CS(=O)CC(=O)NCCc3ccccc3)c(C)o2)c1 (stereo unspecified)	98.7*	0.1	-4.8	.	1.1	-0.1
O=C(O)CSc1c2ccccc2cc2ccccc12	98.9*	-1.1	21.8	.	-12.6	11.8
COC(=O)C1=C(C(=O)OC)[C@@H]2N(C)c3ccccc3[C@@]23C[C@@H](C(=O)OC)N=C3N1	10.8	2.0	1.4	.	3.7	4.3
Cc1ccc(N=C2C(=S)N(c3ccc(C)cc3)C(=N)N2/N=C/c2ccc(Cl)cc2)cc1	95.8*	1.3	5.7	-9.8	1.6	-24.5
O=[N+]([O-])c1ccccc1S(=O)(=O)Nc1ccc2c(c1)OCCO2	-0.1	-2.6	.	.	4.6	2.1
SMILES	ALR H2O2 inh	Rin1 Abl inh	PREPL inhibitor	RBBP9 inh	SUMO HTRF inh	UBC13 polyUb
COc1ccc(CN(C)C(=O)C2CSC3(C)CCC(=O)N23)cc1OC (stereo unspecified)	-3.4	-1.9	-0.8	.	.	2.2
COc1cccc(/C=C/C(=O)OCC(=O)c2ccc(Br)cc2)c1	.	-1.2	.	.	.	.
O=C(CN1C(=O)C2CC=CCC2C1=O)Nc1ccc(S(=O)(=O)N2CCOCC2)cc1 (stereo unspecified)	0.7	-1.9	7.6	-10.8	3.3	-5.6
COCCn1c(SCC(=O)N2CCCC2)nnc1-c1ccco1	-1.3	2.8	-9.9	.	7.9	5.6
COC(=O)C/C=C/N(Cc1ccccc1OC)S(=O)(=O)CCl	.	-3.9	.	.	.	.
COc1ccc(CCC(=O)NCC(c2ccco2)N2CCc3ccccc32)cc1 (stereo unspecified)	86.5*	0.5	25.3	.	.	-1.1
Nc1nc(SCC(=O)O)[nH]c(=O)c1NC(=O)c1ccco1	-13.6	4.8	2.7	.	-1.9	-8.0
CCOC(=O)C1=CN(Cc2cccc(-c3ccc(F)cc3)c2)S(=O)(=O)N(C)C1C (stereo unspecified)	.	0.5	.	.	.	.
COc1ccc(-c2cc3c(=O)n(CC(=O)NCCCN4CCC(N5CCCCC5)CC4)ncn3n2)cc1	-2.7	-1.4	7.8	.	24.5	27.1
COc1ccncc1-c1ccc(C2=CC(=O)CC(C)(C)C2=O)cc1	.	-1.2	.	.	.	.
Cc1cccc(NC(=O)CSc2c3c(nc4ccccc24)CCC3)n1	98.6*	-2.8	0.7	-6.2	3.8	20.0
N#Cc1c(/N=C/c2cccs2)sc2c1CCCCC2	94.8*	-1.7	4.5	2.6	19.6	0.7
O=C(c1ccc(S(=O)(=O)NCc2ccco2)cc1)N1CCCC1	-5.6	0.1	4.9	4.5	-6.8	-1.2
CC(C)=CC(=O)NCCc1ccccc1	-0.8	0.4	5.5	0.0	15.6	14.2
O=C(NC(=S)NNC(=O)[C@H]1C[C@@H]1c1ccccc1)c1cccc(F)c1	98.5*	1.5	2.8	-8.5	-2.4	-13.0
O=C(NCC(c1ccco1)N1CCc2ccccc21)c1ccccc1 (stereo unspecified)	95.5*	0.2	-4.6	.	.	-1.9
Cc1ccc(-c2cnn3c(N4CCOCC4)cc(C)nc23)cc1	93.0*	0.4	.	.	13.3	12.6
COc1ccc(C)cc1NC(=O)c1ccc2c(SCC(=O)O)c3c(nc2c1)CCCC3	0.0	-3.9	-4.4	-3.1	-6.9	-20.0
O=C(CSCC(=O)N1CCCCC1)Nc1nc(-c2cccs2)cs1	96.0*	-2.9	23.9	-4.3	5.7	0.1
CC/C(=N\NC(=O)c1csc(C)c1C)c1cccs1	-3.1	-2.4	-3.5	-1.1	15.4	-19.3
O=C1N/C(=N/N=C/c2ccccc2O)SC1Cc1ccc(F)cc1 (stereo unspecified)	.	-0.4	-15.7	-4.0	61.4*	10.7
O=C(O)c1cccc(NC(=S)NC(=O)c2cccc(OCc3ccccc3)c2)c1	98.5*	1.4	-40.2	.	-2.8	-5.3
Nc1ccc(Sc2ccccc2CC(=O)O)cc1	98.9*	.	-8.2	0.9	21.0	-0.1
CC(=O)N1CCc2cc(C(=O)CN3CCN(c4ccccn4)CC3)ccc21	-4.0	-2.2	-1.4	-4.8	6.3	-15.1
